We go through 24 molecules from ChEMBL document CHEMBL4680226, “Design, synthesis, and evaluation of N-phenyl-4-(2-phenylsulfonamido)-benzamides as microtubule-targeting agents in drug-resistant cancer cells, displaying HDAC inhibitory response” (Eur J Med Chem, 2020).

Calls of active or inactive are those of the source. The rule behind the calls is not given here.

Usually GI50 stands for the concentration that inhibits growth by half. One may read the IC50 as the concentration at which inhibition is half-maximal.

One assay concerns KB. Briefly: Antiproliferative activity against human KB cells incubated for 48 hrs by SRB assay. In kind it is functional. In short, it runs like this:
(§1)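 KB parental and resistant sublines kept in RPMI 1640 with 5% FBS at 37 °C, 5% CO2. Cells plated, left overnight, then given graded compound concentrations for 48 h. A time-zero plate was fixed with 10% TCA at dosing. Cells were stained with 0.4% SRB in 1% acetic acid, unbound dye washed off, bound dye dissolved in 10 mM Tris base, and absorbance read at 515 nm.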
For orientation: Sulforhodamine B stains cellular protein and so reports cell mass.

Assay [1] in a line: Antiproliferative activity against human KB7D cells incubated for 48 hrs by SRB assay. In kind it is functional. In short, it runs like this: as §1
Assay [2] has as its system KB7D. The experiment in a line: Induction of apoptosis in human KB7D cells assessed as increase in activated gammaH2AX expression measured after 24 hrs by Western blot analysis. It counts as functional, cell-based. In short, it runs like this:
(§2)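 Resistant KB cells attached overnight, then drug-treated at the stated concentrations and times (24 h or 48 h). Lysates were immunoblotted for cleaved PARP, caspase-3, -8 and -9, and γH2AX, with anti-mouse or anti-rabbit IgG secondaries.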
On the technique in general: A western blot detects proteins with antibodies after separation by electrophoresis.

Assay [3] relates to KB-VIN. Briefly: Induction of apoptosis in human KB-VIN cells assessed as increase in cleaved PARP expression at 0.01 to 0.5 uM by Western blot analysis. It counts as functional, cell-based. To be noted: dose 0.01-0.5 µM. The gist of the method:
as §2

Assay [4] has as its system KB-VIN. The experiment in a line: Induction of apoptosis in human KB-VIN cells assessed as increase in cleaved caspase-9 expression at 0.01 to 0.5 uM by Western blot analysis. It counts as functional, cell-based. To be noted: dose 0.01-0.5 µM. In short, it runs like this:
as §2

Another assay concerns the target T1, Histone deacetylase 8 (Homo sapiens, UniProt Q9BY41).
T1 sequence (Q9BY41 whole entry): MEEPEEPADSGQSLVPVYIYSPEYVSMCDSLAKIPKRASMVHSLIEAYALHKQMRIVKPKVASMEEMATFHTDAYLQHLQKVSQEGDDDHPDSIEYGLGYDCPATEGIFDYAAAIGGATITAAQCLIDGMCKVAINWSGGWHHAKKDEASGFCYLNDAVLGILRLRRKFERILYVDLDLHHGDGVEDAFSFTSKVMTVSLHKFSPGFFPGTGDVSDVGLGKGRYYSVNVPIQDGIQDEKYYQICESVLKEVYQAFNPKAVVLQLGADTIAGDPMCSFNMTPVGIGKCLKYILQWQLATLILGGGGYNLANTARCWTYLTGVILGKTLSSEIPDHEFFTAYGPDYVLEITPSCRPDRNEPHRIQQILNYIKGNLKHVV
Briefly: Inhibition of human recombinant HDAC8 using RHKAcKAc-AMC as substrate measured after 60 mins by fluorescence assay.

The next assay addresses Histone deacetylase 1 (Homo sapiens, UniProt Q13547). The experiment in a line: Inhibition of recombinant human full-length C-terminal FLAG-His tagged HDAC1 (1 to 482 residues) expressed in Sf21 insect cells using RHK-K(Ac)-AMC as substrate measured after 60 mins by fluorescence assay.
Assay [5] can be described thus: Antiproliferative activity against human KB-VIN cells incubated for 48 hrs by SRB assay. It counts as functional. To be noted: KBVIN. In short, it runs like this: as §1
The target in a further assay is Histone deacetylase 2 (Homo sapiens, UniProt Q92769). Briefly: Inhibition of recombinant human C-terminal GST-tagged HDAC2 (1 to 488 residues) expressed in baculovirus infected insect cells using RHKKAc-AMC as substrate measured after 60 mins by fluorescence assay.
Sequence of Histone deacetylase 2 (Q92769 whole entry, the tested form may be a part): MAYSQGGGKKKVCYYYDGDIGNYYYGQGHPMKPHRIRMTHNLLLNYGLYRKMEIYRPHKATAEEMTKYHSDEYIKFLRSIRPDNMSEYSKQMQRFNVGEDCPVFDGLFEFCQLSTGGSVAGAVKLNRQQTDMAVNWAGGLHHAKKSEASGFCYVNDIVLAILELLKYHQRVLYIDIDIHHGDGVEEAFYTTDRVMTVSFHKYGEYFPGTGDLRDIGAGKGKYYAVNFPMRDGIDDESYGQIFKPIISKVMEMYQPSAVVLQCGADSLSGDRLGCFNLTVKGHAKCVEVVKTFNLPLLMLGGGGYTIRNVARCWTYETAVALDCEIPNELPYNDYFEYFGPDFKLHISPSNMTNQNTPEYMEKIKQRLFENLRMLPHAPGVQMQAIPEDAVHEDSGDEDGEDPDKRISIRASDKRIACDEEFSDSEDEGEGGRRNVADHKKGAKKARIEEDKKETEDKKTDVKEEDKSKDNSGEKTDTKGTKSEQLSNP
Assay [6] deals with Histone deacetylase 3/Nuclear receptor corepressor 2 (HDAC3/NCoR2) (Homo sapiens, UniProt O15379). Briefly: Inhibition of human recombinant HDAC3/NCOR2 using RHKKAc-AMC as substrate measured after 60 mins by fluorescence assay. It counts as protein-complex assay.
Sequence of Histone deacetylase 3/Nuclear receptor corepressor 2 (HDAC3/NCoR2) (O15379 whole entry): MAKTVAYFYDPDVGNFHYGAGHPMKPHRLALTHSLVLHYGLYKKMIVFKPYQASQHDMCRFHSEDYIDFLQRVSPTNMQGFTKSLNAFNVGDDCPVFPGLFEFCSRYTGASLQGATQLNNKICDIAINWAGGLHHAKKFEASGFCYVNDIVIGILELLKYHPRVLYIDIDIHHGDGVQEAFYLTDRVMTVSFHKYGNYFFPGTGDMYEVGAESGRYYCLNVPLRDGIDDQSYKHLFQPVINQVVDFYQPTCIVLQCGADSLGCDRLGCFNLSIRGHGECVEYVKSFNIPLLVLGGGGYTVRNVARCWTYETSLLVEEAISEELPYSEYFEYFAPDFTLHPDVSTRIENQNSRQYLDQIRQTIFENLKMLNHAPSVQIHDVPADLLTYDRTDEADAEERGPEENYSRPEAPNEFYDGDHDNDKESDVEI
Sequence of Histone deacetylase 3/Nuclear receptor corepressor 2 (HDAC3/NCoR2) (Q9Y618 whole entry, further chain): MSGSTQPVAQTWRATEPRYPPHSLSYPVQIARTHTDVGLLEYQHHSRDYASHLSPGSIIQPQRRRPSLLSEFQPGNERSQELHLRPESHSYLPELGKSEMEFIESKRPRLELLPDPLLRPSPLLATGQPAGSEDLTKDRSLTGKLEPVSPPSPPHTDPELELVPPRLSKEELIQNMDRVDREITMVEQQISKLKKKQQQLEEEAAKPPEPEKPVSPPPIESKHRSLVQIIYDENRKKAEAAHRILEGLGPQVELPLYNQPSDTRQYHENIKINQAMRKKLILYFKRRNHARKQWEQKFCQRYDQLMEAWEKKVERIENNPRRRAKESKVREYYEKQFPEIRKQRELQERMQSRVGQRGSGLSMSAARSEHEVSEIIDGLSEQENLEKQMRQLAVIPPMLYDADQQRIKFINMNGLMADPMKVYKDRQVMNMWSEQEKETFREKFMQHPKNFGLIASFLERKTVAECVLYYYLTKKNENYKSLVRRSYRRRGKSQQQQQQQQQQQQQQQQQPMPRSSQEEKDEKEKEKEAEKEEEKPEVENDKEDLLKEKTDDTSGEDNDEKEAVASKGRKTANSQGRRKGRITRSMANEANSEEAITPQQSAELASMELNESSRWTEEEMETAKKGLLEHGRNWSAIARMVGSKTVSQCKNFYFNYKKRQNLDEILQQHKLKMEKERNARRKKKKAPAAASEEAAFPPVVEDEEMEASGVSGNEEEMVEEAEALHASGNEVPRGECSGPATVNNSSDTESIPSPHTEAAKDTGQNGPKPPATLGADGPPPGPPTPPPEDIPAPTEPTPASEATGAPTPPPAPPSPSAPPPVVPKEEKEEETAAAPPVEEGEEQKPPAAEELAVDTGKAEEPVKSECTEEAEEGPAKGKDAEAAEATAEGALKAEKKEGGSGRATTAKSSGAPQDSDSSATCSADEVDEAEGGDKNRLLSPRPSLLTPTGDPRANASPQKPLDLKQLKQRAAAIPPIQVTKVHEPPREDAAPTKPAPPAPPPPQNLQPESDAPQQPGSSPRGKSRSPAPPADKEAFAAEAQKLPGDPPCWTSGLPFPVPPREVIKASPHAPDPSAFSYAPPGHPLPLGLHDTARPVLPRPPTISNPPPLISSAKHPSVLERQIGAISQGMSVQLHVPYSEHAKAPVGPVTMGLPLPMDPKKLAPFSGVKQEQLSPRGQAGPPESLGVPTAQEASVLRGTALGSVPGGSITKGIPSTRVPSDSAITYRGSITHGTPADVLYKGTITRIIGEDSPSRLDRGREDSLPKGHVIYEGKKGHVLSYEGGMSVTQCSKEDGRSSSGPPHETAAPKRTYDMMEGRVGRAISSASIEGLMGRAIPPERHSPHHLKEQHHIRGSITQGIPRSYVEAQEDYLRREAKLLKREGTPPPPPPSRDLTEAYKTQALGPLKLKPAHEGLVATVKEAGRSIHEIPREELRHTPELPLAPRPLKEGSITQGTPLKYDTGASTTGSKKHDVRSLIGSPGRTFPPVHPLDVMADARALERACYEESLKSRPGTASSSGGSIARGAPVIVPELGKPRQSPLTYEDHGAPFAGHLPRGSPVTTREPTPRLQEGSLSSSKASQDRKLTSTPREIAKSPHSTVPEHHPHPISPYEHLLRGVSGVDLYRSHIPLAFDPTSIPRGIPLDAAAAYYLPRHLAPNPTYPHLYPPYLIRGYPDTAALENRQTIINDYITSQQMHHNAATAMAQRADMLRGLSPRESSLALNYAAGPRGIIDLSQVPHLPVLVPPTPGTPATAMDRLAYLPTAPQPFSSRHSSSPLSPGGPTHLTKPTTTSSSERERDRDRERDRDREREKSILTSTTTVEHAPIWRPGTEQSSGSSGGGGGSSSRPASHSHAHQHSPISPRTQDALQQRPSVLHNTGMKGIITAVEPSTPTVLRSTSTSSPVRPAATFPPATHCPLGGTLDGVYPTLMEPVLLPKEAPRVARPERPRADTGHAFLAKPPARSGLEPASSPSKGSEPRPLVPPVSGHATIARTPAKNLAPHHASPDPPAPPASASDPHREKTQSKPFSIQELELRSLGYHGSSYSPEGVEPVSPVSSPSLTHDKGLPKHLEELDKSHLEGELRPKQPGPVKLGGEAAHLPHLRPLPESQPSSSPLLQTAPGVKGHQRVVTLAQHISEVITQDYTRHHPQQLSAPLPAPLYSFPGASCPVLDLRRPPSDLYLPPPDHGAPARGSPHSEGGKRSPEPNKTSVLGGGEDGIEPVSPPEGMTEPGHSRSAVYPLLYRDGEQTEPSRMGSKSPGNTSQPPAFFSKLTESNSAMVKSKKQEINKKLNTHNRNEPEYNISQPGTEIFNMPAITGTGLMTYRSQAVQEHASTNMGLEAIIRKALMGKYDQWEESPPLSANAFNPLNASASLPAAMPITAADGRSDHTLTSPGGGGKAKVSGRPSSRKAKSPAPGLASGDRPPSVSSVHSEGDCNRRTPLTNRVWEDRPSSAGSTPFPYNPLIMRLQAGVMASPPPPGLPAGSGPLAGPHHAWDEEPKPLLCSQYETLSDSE
Assay [7] concerns KB-VIN. Briefly: Induction of apoptosis in human KB-VIN cells assessed as increase in cleaved caspase-3 expression at 0.01 to 0.5 uM by Western blot analysis. In kind it is functional, cell-based. To be noted: dose 0.01-0.5 µM. In short, it runs like this: as §2
For assay [8], the system named is KB-VIN. Briefly: Induction of apoptosis in human KB-VIN cells assessed as increase in cleaved caspase-8 expression at 0.01 to 0.5 uM by Western blot analysis. It counts as functional, cell-based. Particulars: dose 0.01-0.5 µM. In short, it runs like this: as §2
In assay [9] the test system is KB7D. Briefly: Induction of apoptosis in human KB7D cells assessed as increase in activated gammaH2AX expression at 0.1 uM measured after 24 hrs by Western blot analysis. It counts as functional, cell-based. In short, it runs like this:
as §2

The subject of assay [10] is KB7D. Briefly: Induction of apoptosis in human KB7D cells assessed as increase in activated gammaH2AX expression at 5 uM measured after 24 hrs by Western blot analysis. In kind it is functional, cell-based. In short, it runs like this:
as §2

Sequence of Histone deacetylase 1 (Q13547 whole entry, the tested form may be a part): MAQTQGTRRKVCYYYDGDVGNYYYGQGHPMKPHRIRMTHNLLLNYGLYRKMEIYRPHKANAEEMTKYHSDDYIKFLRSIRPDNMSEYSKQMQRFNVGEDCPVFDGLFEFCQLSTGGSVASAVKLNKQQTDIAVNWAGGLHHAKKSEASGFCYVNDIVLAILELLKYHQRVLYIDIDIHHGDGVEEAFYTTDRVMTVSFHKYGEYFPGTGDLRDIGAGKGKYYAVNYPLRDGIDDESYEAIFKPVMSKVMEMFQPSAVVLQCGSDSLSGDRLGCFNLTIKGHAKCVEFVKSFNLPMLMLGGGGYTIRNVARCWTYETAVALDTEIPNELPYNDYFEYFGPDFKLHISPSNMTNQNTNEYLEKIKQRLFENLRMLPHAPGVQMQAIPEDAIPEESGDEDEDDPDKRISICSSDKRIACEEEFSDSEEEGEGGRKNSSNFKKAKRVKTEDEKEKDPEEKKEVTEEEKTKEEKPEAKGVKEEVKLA

The molecule `N#Cc1ccc(S(=O)(=O)Nc2ccccc2CCc2ccc(C(=O)Nc3ccccc3N)cc2)cc1` showed a GI50 in the assay on KB of 790 nM.

In the assay on KB, `COc1ccc(S(=O)(=O)Nc2ccccc2CCc2ccc(C(=O)Nc3ccc(N)cc3)cc2)cc1` returned a GI50 of 286 nM.

In the assay with KB, `COc1ccc(S(=O)(=O)Nc2ccccc2CCc2ccc(C(=O)Nc3cccc(N)c3)cc2)cc1` showed a concentration for 50% growth inhibition (GI50) of 697 nM.

Molecule `COc1ccc(S(=O)(=O)Nc2ccccc2CCc2ccc(C(=O)Nc3ccccc3N)cc2)cc1OC` registered a GI50 in the assay on KB of 888 nM.

In the case of `COc1cc([C@@H]2c3cc4c(cc3[C@@H](O[C@@H]3O[C@@H]5CO[C@@H](C)O[C@H]5[C@H](O)[C@H]3O)[C@H]3COC(=O)[C@H]23)OCO4)cc(OC)c1O` [ETOPOSIDE], the GI50 in assay [1] turned out to be 98600 nM; in the assay with KB, 8390 nM. Moreover, in the assay with KB7D [2], the result was Active.

With `COc1ccc(S(=O)(=O)Nc2ccccc2CCc2ccc(C(=O)Nc3cc(F)ccc3N)cc2)cc1`, the outcome with KB-VIN [3], with KB-VIN [4], in the assay on KB-VIN [7] and in the assay with KB-VIN [8] was Active. Moreover, the results for the GI50 (in [1]; in [5]; in the assay on KB) were 12 nM, 29 nM and 66 nM, respectively. Besides, the IC50 on Histone deacetylase 8 is more than 10000 nM; on Histone deacetylase 1, more than 10000 nM; on Histone deacetylase 2, 9080 nM; in [6], 1750 nM.

Molecule `Nc1ccccc1NC(=O)c1ccc(CCc2ccccc2NS(=O)(=O)c2ccc(F)cc2)cc1` registered a GI50 in the assay on KB of 884 nM.

On to `COc1ccc(S(=O)(=O)Nc2cccnc2Nc2ccc(O)cc2)cc1` [ABT-751], for which the results for the GI50 (in assay [1]; in [5]; in the assay on KB) were 444 nM, 2070 nM and 801 nM, respectively. Further, in the assay with KB7D [9], the result was Active.

Regarding `COc1ccc(S(=O)(=O)Nc2ccccc2CCc2ccc(C(=O)Nc3ccccc3N)cc2)cc1`, the outcome in the assay on KB-VIN [3], with KB-VIN [4], in the assay on KB-VIN [7] and in the assay on KB-VIN [8] was Active. Also, the results for the GI50 (in assay [1]; in assay [5]; in the assay with KB) were 22 nM, 31 nM and 23 nM, respectively. Further, the IC50 on Histone deacetylase 8 is more than 10000 nM; at Histone deacetylase 1, 1190 nM; on Histone deacetylase 2, more than 10000 nM; in assay [6], 2550 nM.

In the assay on KB, `Nc1ccccc1NC(=O)c1ccc(CCc2ccccc2NS(=O)(=O)c2ccccc2)cc1` returned a GI50 of 456 nM.

Take `COc1ccc(S(=O)(=O)Nc2ccccc2/C=C/c2ccc(C(=O)Nc3ccccc3N)cc2)cc1`: the GI50 in the assay on KB was 660 nM.

In the case of `Nc1ccccc1NC(=O)c1ccc(CCc2ccccc2NS(=O)(=O)c2ccc(Br)cc2)cc1`, in the assay on KB, the GI50 is 124 nM.

Regarding `Nc1ccccc1NC(=O)c1ccc(CCc2ccccc2)cc1`, the GI50 in the assay on KB is more than 10000 nM.

Molecule `COc1ccc(S(=O)(=O)Nc2ccccc2CCc2ccc(C(=O)Nc3ccccc3O)cc2)cc1` came in with a GI50 in the assay with KB of 472 nM.

`COc1ccc(S(=O)(=O)Nc2cccc(CCc3ccc(C(=O)Nc4ccccc4N)cc3)c2)cc1`: halving of growth in the assay on KB (GI50) required 678 nM.

For the molecule `COc1ccc(S(=O)(=O)Nc2ccccc2OCc2ccc(C(=O)Nc3ccccc3N)cc2)cc1`, the GI50 in assay [1] turned out to be 62 nM; in assay [5], 42 nM; with KB, 60 nM. The IC50 on Histone deacetylase 8 was more than 10000 nM; on Histone deacetylase 1, 5450 nM; at Histone deacetylase 2, 4950 nM; in [6], 7920 nM.

Consider `COc1ccc(S(=O)(=O)Nc2ccccc2CCc2ccccc2)cc1`, for which, in the assay on KB, the GI50 came out at 4410 nM.

Take `COc1ccc(S(=O)(=O)Nc2ccccc2-c2ccc(C(=O)Nc3ccccc3N)cc2)cc1`: halving of growth with KB (GI50) required 442 nM.

Consider `COc1ccc(S(=O)(=O)Nc2ccc(CCc3ccc(C(=O)Nc4ccccc4N)cc3)cc2)cc1`, for which the GI50 in the assay with KB is more than 10000 nM.

Turning to `COc1ccc(S(=O)(=O)Nc2ccccc2CCc2ccc(C(=O)Nc3ccccc3)cc2)cc1`, the GI50 in the assay on KB worked out at 137 nM.

With `COc1ccc(S(=O)(=O)Nc2ccccc2CCc2ccc(C(=O)NO)cc2)cc1`, the GI50 in the assay with KB is more than 10000 nM.

Molecule `COc1cccc(S(=O)(=O)Nc2ccccc2CCc2ccc(C(=O)Nc3ccccc3N)cc2)c1` came in with a GI50 in the assay on KB of 462 nM.

Consider `Nc1ccccc1NC(=O)c1ccc(CNC(=O)OCc2cccnc2)cc1` [ENTINOSTAT], for which the GI50 in assay [1] stood at 5680 nM; in assay [5], 7710 nM; with KB it was 6630 nM. Moreover, the outcome in the assay with KB7D [10] was Active.

In the assay on KB, `Nc1ccccc1NC(=O)c1ccc(CCc2ccccc2NS(=O)(=O)c2ccc(Cl)cc2)cc1` displayed a GI50 of 448 nM.
